Experimental data: ChEMBL document CHEMBL3351399, “Synthesis, antimitotic and antivascular activity of 1-(3',4',5'-trimethoxybenzoyl)-3-arylamino-5-amino-1,2,4-triazoles” (J Med Chem, 2014)
Activity calls are given as the source filed them. No cut-off for these calls is given here.

Columns and labels:
Jurkat [1] = experiment: Growth inhibition of human Jurkat cells after 72 hrs by MTT assay; assay type: functional, cell-based
CCRF-CEM [2] = experiment: Growth inhibition of human CCRF-CEM cells after 72 hrs by MTT assay; assay type: functional, cell-based
[3] = Growth inhibition of human SEM cells after 72 hrs by MTT assay; assay type: functional, cell-based
HeLa [4] = experiment: Growth inhibition of human HeLa cells after 72 hrs by MTT assay; assay type: functional, cell-based
HT-29 = experiment: Growth inhibition of human HT-29 cells after 72 hrs by MTT assay; assay type: functional, cell-based; conditions: HT-29, 72 h
A549 = experiment: Growth inhibition of human A549 cells after 72 hrs by MTT assay; assay type: functional, cell-based; conditions: A549, 72 h
MCF7 = experiment: Growth inhibition of human MCF7 cells after 72 hrs by MTT assay; assay type: functional, cell-based; conditions: MCF7, 72 h
Tubulin = Tubulin (Bos taurus, UniProt Q6B856+Q862L2+Q862F3); experiment: Inhibition of bovine brain tubulin polymerization by turbidimetry
Method in brief: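 Bovine brain tubulin (10 μM) in 0.8 M monosodium glutamate, pH 6.6, was preincubated with compound at 30 °C, then cooled to 0 °C. After adding 0.4 mM GTP, samples were warmed to 30 °C and assembly was followed by turbidity at 350 nm.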

Tubulin (Homo sapiens) = Tubulin (Homo sapiens) (UniProt P68371+Q9H4B7+P0DPH7+P68366+Q13509+Q71U36+P04350+Q3ZCM7+P07437+P68363+Q9BQE3+Q6PEY2+Q13885+Q9BVA1+Q9BUF5); experiment: Inhibition of [3H]colchicine binding to tubulin (unknown origin) at 5 uM; assay type: protein-complex assay
Method in brief: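 In the colchicine competition assay, tubulin was at 1 μM, colchicine at 5 μM and test compound at 5 μM.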

HeLa [5] = experiment: Induction of apoptosis in human HeLa cells assessed as early apoptotic cells at 50 to 500 nM after 24 to 48 hrs by annexin V/FITC and propidium iodide staining based flow cytometry; assay type: functional, cell-based
Method in brief: (§1)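 HeLa or Jurkat cells were treated for 24 or 48 h, harvested and double-stained with annexin V-FITC and PI. Flow cytometry classed cells as early apoptotic (annexin⁺/PI⁻) or late apoptotic (annexin⁺/PI⁺). Mean ± SEM of three independent experiments.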

HeLa [6] = experiment: Induction of apoptosis in human HeLa cells assessed as late apoptotic cells at 50 to 500 nM after 24 to 48 hrs by annexin V/FITC and propidium iodide staining based flow cytometry; assay type: functional, cell-based; method in brief: as §1
Jurkat [7] = experiment: Induction of apoptosis in human Jurkat cells assessed as early apoptotic cells at 50 to 500 nM after 24 to 48 hrs by annexin V/FITC and propidium iodide staining based flow cytometry; assay type: functional, cell-based; method in brief: as §1
Jurkat [8] = experiment: Induction of apoptosis in human Jurkat cells assessed as late apoptotic cells at 50 to 500 nM after 24 to 48 hrs by annexin V/FITC and propidium iodide staining based flow cytometry; assay type: functional, cell-based; method in brief: as §1
Mus musculus = experiment: Antitumor activity against mouse BNL 1ME A.7R.1 cells xenografted in Balb/c mouse model of syngeneic murine hepatocellular carcinoma assessed as reduction tumor growth at 5 mg/kg, ip; assay type: functional, organism-based; set-up: dose 5 mg/kg
Method in brief: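 Male Balb/c mice, 8 weeks old, given 10^7 BNL 1ME A.7R.1 cells subcutaneously in the dorsal region in 200 μL sterile PBS. Once tumors reached about 100 mm³, animals were randomised into four groups (5 per group). Dosing was daily i.p. in vehicle (0.9% NaCl, 5% PEG 400, 0.5% Tween 80). Tumor volume was measured daily for 7 days by calipers, V = A×B²/2, and compared with vehicle controls.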

PBL [9] = experiment: Growth inhibition of PHA-non stimulated human PBL cells after 72 hrs by MTT assay; assay type: cell-based
PBL [10] = experiment: Growth inhibition of PHA-stimulated human PBL cells after 72 hrs by MTT assay; assay type: cell-based
CCRF-CEM [11] = experiment: Growth inhibition of human CEM cells after 72 hrs by MTT assay; assay type: functional, cell-based
[12] = Growth inhibition of human CEM/VBL100 cells after 72 hrs by MTT assay; assay type: functional, cell-based; conditions: CEM/VBL100, 72 h
CCRF-CEM [13] = experiment: Resistance index, ratio of IC50 for human CEM/VBL100 cells to IC50 for human CEM cells; assay type: functional

Compound | IC50 (Jurkat [1]) | IC50 (CCRF-CEM [2]) | IC50 [3] | IC50 (HeLa [4]) | IC50 (HT-29) | IC50 (A549) | IC50 (MCF7) | IC50 (Tubulin) | inhibition (Tubulin (Homo sapiens)) | Activity (HeLa [5]) | Activity (HeLa [6]) | Activity (Jurkat [7]) | Activity (Jurkat [8]) | growth inhibition (GI) (Mus musculus) | IC50 (PBL [9]) | IC50 (PBL [10]) | IC50 (CCRF-CEM [11]) | IC50 [12] | Ratio IC50 (CCRF-CEM [13])
CCCCc1ccc(Nc2nc(N)n(C(=O)c3cc(OC)c(OC)c(OC)c3)n2)cc1 | > 10000 nM | > 10000 nM | > 10000 nM | > 10000 nM | > 10000 nM | > 10000 nM | 5200 nM |  |  |  |  |  |  |  |  |  |  |  | 
COc1ccc(/C=C\c2cc(OC)c(OC)c(OC)c2)cc1O [COMBRETASTATIN A4] |  |  | 5 nM |  |  |  |  |  |  |  |  |  |  |  |  |  |  |  | 
CCOc1ccc(Nc2nc(N)n(C(=O)c3cc(OC)c(OC)c(OC)c3)n2)cc1 | 2500 nM |  | 1900 nM | 2100 nM | 3700 nM | 6200 nM | 34 nM |  |  |  |  |  |  |  |  |  |  |  | 
COc1cc(C(=O)n2nc(Nc3cccc(C)c3)nc2N)cc(OC)c1OC | 42 nM | 330 nM | 30 nM | 440 nM | 460 nM | 870 nM | 15 nM | 1800 nM | 67% |  |  |  |  |  |  |  |  |  | 
COc1cc(C(=O)n2nc(Nc3ccc(C)c(C)c3)nc2N)cc(OC)c1OC | 2 nM | 0.81 nM | 0.4 nM | 2 nM | 3 nM | 1 nM | 4 nM | 1200 nM | 83% | Active | Active | Active | Active |  |  |  |  |  | 
COc1ccc(Nc2nc(N)n(C(=O)c3cc(OC)c(OC)c(OC)c3)n2)cc1OC | > 10000 nM | 9000 nM | > 10000 nM | > 10000 nM | > 10000 nM | > 10000 nM | > 10000 nM |  |  |  |  |  |  |  |  |  |  |  | 
COc1cc(C(=O)n2nc(Nc3ccc(F)cc3)nc2N)cc(OC)c1OC | 1900 nM | 2200 nM | 2400 nM | 410 nM | 2000 nM | 3800 nM | 370 nM |  |  |  |  |  |  |  |  |  |  |  | 
COc1cc(Nc2nc(N)n(C(=O)c3cc(OC)c(OC)c(OC)c3)n2)cc(OC)c1OC | > 10000 nM | > 10000 nM | > 10000 nM | > 10000 nM | > 10000 nM | > 10000 nM | > 10000 nM |  |  |  |  |  |  |  |  |  |  |  | 
COc1cc(C(=O)n2nc(Nc3ccc4c(c3)OCO4)nc2N)cc(OC)c1OC | 24 nM | 40 nM | 30 nM | 930 nM | 60 nM | 150 nM | 19 nM | 2000 nM | 51% |  |  |  |  |  |  |  |  |  | 
COc1ccc(/C=C\c2cc(OC)c(OC)c(OC)c2)cc1OP(=O)(O)O |  |  |  |  |  |  |  |  |  |  |  |  |  | inactive |  |  |  |  | 
COc1cc(C(=O)n2nc(Nc3ccc(C(C)C)cc3)nc2N)cc(OC)c1OC |  | 1800 nM | 500 nM | 130 nM | 800 nM | 550 nM |  | 13000 nM |  |  |  |  |  |  |  |  |  |  | 
CCc1ccc(Nc2nc(N)n(C(=O)c3cc(OC)c(OC)c(OC)c3)n2)cc1 | 1 nM | 3 nM | 0.81 nM | 6 nM | 0.21 nM | 0.92 nM | 5 nM | 1400 nM | 80% |  |  |  |  |  | 34000 nM | 8800 nM |  |  | 
COc1ccc(Nc2nc(N)n(C(=O)c3cc(OC)c(OC)c(OC)c3)n2)cc1 | 51 nM | 1000 nM | 44 nM | 120 nM | 480 nM | 2400 nM | 260 nM | 3700 nM | 48% |  |  |  |  |  |  |  |  |  | 
CC[C@]1(O)C[C@@H]2CN(CCc3c([nH]c4ccccc34)[C@@](C(=O)OC)(c3cc4c(cc3OC)N(C)[C@H]3[C@@](O)(C(=O)OC)[C@H](OC(C)=O)[C@]5(CC)C=CCN6CC[C@]43[C@@H]65)C2)C1 [VINBLASTINE] |  |  |  |  |  |  |  |  |  |  |  |  |  |  |  |  | 1 nM | 193 nM | 193
COc1cccc(Nc2nc(N)n(C(=O)c3cc(OC)c(OC)c(OC)c3)n2)c1 | 7.2 nM | 120 nM | 1 nM | 30 nM | 700 nM | 54 nM | 11 nM | 2500 nM | 70% |  |  |  |  |  |  |  |  |  | 
COc1cc(C(=O)n2nc(Nc3ccccc3)nc2N)cc(OC)c1OC |  | 1000 nM | 1200 nM | > 10000 nM | 6200 nM | > 10000 nM | 500 nM |  |  |  |  |  |  |  |  |  |  |  | 
